Experimental data reported in ChEMBL document CHEMBL4334458, “Design, synthesis and antibacterial evaluation of novel 15-membered 11a-azahomoclarithromycin derivatives with the 1, 2, 3-triazole side chain” (Eur J Med Chem, 2019).
In brackets after ≈: the same amount, converted by molar mass.

How the values were obtained:
Assay type in all cases: functional
Streptococcus pyogenes [1] = assay: Antibacterial activity against erythromycin-resistant Streptococcus pyogenes 2 clinical isolate incubated for 24 hrs by broth dilution method
Streptococcus pneumoniae [2] = assay: Antibacterial activity against erythromycin-resistant Streptococcus pneumoniae B1 expressing the ermB incubated for 24 hrs by broth dilution method
Staphylococcus aureus [3] = assay: Antibacterial activity against erythromycin-susceptible Staphylococcus aureus ATCC 25923 incubated for 24 hrs by broth dilution method; settings: ATCC 25923, 24 h
Method in brief: (§1)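 CLSI broth microdilution in cation-adjusted Mueller-Hinton broth. Twofold dilutions spanned 0.25–128 or 0.5–256 µg/mL, with CAM and AZM as controls. Log-phase bacteria were added and incubated 24 h at 37 °C. MIC was read by turbidity as the concentration of the last clear well.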

Streptococcus pneumoniae [4] = assay: Antibacterial activity against erythromycin-resistant Streptococcus pneumoniae AB11 expressing the ermB and mefA incubated for 24 hrs by broth dilution method
Streptococcus pyogenes [5] = assay: Antibacterial activity against erythromycin-susceptible Streptococcus pyogenes 1 clinical isolate incubated for 24 hrs by broth dilution method; method in brief: as §1
Bacillus subtilis = assay: Antibacterial activity against penicillin-susceptible Bacillus subtilis ATCC 9372 incubated for 24 hrs by broth dilution method; settings: ATCC 9372, 24 h; method in brief: as §1
Escherichia coli = assay: Antibacterial activity against penicillin-susceptible Escherichia coli ATCC 25922 incubated for 24 hrs by broth dilution method; settings: ATCC 25922, 24 h; method in brief: as §1
Staphylococcus aureus [6] = assay: Antibacterial activity against penicillin-resistant Staphylococcus aureus ATCC 31007 incubated for 24 hrs by broth dilution method; settings: ATCC 31007, 24 h
Staphylococcus aureus [7] = assay: Antibacterial activity against methicillin-resistant Staphylococcus aureus ATCC 43300 incubated for 24 hrs by broth dilution method; settings: ATCC 43300, 24 h
Pseudomonas aeruginosa = assay: Antibacterial activity against penicillin-susceptible Pseudomonas aeruginosa ATCC 27853 incubated for 24 hrs by broth dilution method; settings: ATCC 27853, 24 h; method in brief: as §1

Structure (SMILES) | MIC (Streptococcus pyogenes [1]) [µg/mL] | MIC (Streptococcus pneumoniae [2]) [µg/mL] | MIC (Staphylococcus aureus [3]) [µg/mL] | MIC (Streptococcus pneumoniae [4]) [µg/mL] | MIC (Streptococcus pyogenes [5]) [µg/mL] | MIC (Bacillus subtilis) [µg/mL] | MIC (Escherichia coli) [µg/mL] | MIC (Staphylococcus aureus [6]) [µg/mL] | MIC (Staphylococcus aureus [7]) [µg/mL] | MIC (Pseudomonas aeruginosa) [µg/mL]
CCc1ccc(-n2cc(COC[C@H]3CN(C)C[C@@H](C)[C@@H](O)[C@H](C)C[C@@](C)(OC)[C@H](O[C@@H]4O[C@H](C)C[C@H](N(C)C)[C@H]4O)[C@@H](C)[C@H](O[C@H]4C[C@@](C)(OC)[C@@H](O)[C@H](C)O4)[C@@H](C)C(=O)O3)nn2)cc1 | 64 (≈ 69.6 µM) | 128 (≈ 139 µM) | 0.5 (≈ 0.543 µM) | 32 (≈ 34.8 µM) | 0.5 (≈ 0.543 µM) | ≤ 0.25 | 64 (≈ 69.6 µM) | 128 (≈ 139 µM) | 128 (≈ 139 µM) | 16 (≈ 17.4 µM)
CO[C@]1(C)C[C@@H](C)[C@H](O)[C@H](C)CN(C)C[C@@H](COCc2cn(-c3ccc(OC(F)(F)F)cc3)nn2)OC(=O)[C@H](C)[C@@H](O[C@H]2C[C@@](C)(OC)[C@@H](O)[C@H](C)O2)[C@H](C)[C@H]1O[C@@H]1O[C@H](C)C[C@H](N(C)C)[C@H]1O | 32 (≈ 32.8 µM) | 32 (≈ 32.8 µM) | 4 (≈ 4.1 µM) | 16 (≈ 16.4 µM) | 4 (≈ 4.1 µM) | 2 (≈ 2.05 µM) | 128 (≈ 131 µM) | 64 (≈ 65.6 µM) | 32 (≈ 32.8 µM) | > 128
CO[C@]1(C)C[C@@H](C)[C@H](O)[C@H](C)CN(C)C[C@H](Cn2cc(-c3ccccc3)nn2)OC(=O)[C@H](C)[C@@H](O[C@H]2C[C@@](C)(OC)[C@@H](O)[C@H](C)O2)[C@H](C)[C@H]1O[C@@H]1O[C@H](C)C[C@H](N(C)C)[C@H]1O | 128 (≈ 148 µM) | 256 (≈ 297 µM) | 1 (≈ 1.16 µM) | 128 (≈ 148 µM) | 0.12 (≈ 0.139 µM) | 1 (≈ 1.16 µM) | 32 (≈ 37.1 µM) | 256 (≈ 297 µM) | 256 (≈ 297 µM) | 64 (≈ 74.2 µM)
CO[C@]1(C)C[C@@H](C)[C@H](O)[C@H](C)CN(C)C[C@@H](COCc2cn(-c3ccccn3)nn2)OC(=O)[C@H](C)[C@@H](O[C@H]2C[C@@](C)(OC)[C@@H](O)[C@H](C)O2)[C@H](C)[C@H]1O[C@@H]1O[C@H](C)C[C@H](N(C)C)[C@H]1O | 128 (≈ 143 µM) | > 256 | 2 (≈ 2.24 µM) | 128 (≈ 143 µM) | 2 (≈ 2.24 µM) | 0.5 (≈ 0.56 µM) | 128 (≈ 143 µM) | > 256 | > 256 | 128 (≈ 143 µM)
CO[C@]1(C)C[C@@H](C)[C@H](O)[C@H](C)CN(C)[C@H](Cn2cc(-c3ccccc3)nn2)COC(=O)[C@H](C)[C@@H](O[C@H]2C[C@@](C)(OC)[C@@H](O)[C@H](C)O2)[C@H](C)[C@H]1O[C@@H]1O[C@H](C)C[C@H](N(C)C)[C@H]1O | 128 (≈ 148 µM) | 256 (≈ 297 µM) | 8 (≈ 9.28 µM) | 256 (≈ 297 µM) | 8 (≈ 9.28 µM) | 16 (≈ 18.6 µM) | 64 (≈ 74.2 µM) | 128 (≈ 148 µM) | 256 (≈ 297 µM) | 64 (≈ 74.2 µM)
CO[C@]1(C)C[C@@H](C)[C@H](O)[C@H](C)CN(C)[C@H](Cn2cc(-c3ccccn3)nn2)COC(=O)[C@H](C)[C@@H](O[C@H]2C[C@@](C)(OC)[C@@H](O)[C@H](C)O2)[C@H](C)[C@H]1O[C@@H]1O[C@H](C)C[C@H](N(C)C)[C@H]1O | 256 (≈ 297 µM) | 256 (≈ 297 µM) | 16 (≈ 18.5 µM) | 128 (≈ 148 µM) | 4 (≈ 4.63 µM) | 32 (≈ 37.1 µM) | 64 (≈ 74.2 µM) | 256 (≈ 297 µM) | 256 (≈ 297 µM) | 64 (≈ 74.2 µM)
CO[C@]1(C)C[C@@H](C)[C@H](O)[C@H](C)CN(C)[C@H](Cn2cc(-c3ccc(Cl)cc3)nn2)COC(=O)[C@H](C)[C@@H](O[C@H]2C[C@@](C)(OC)[C@@H](O)[C@H](C)O2)[C@H](C)[C@H]1O[C@@H]1O[C@H](C)C[C@H](N(C)C)[C@H]1O | 32 (≈ 35.7 µM) | 64 (≈ 71.4 µM) | 8 (≈ 8.92 µM) | 64 (≈ 71.4 µM) | 8 (≈ 8.92 µM) | 8 (≈ 8.92 µM) | 128 (≈ 143 µM) | 64 (≈ 71.4 µM) | 64 (≈ 71.4 µM) | > 128
CO[C@]1(C)C[C@@H](C)[C@H](O)[C@H](C)CN(C)C[C@@H](COCc2cn(-c3cccc(C(F)(F)F)c3)nn2)OC(=O)[C@H](C)[C@@H](O[C@H]2C[C@@](C)(OC)[C@@H](O)[C@H](C)O2)[C@H](C)[C@H]1O[C@@H]1O[C@H](C)C[C@H](N(C)C)[C@H]1O | 32 (≈ 33.3 µM) | 32 (≈ 33.3 µM) | 8 (≈ 8.33 µM) | 16 (≈ 16.7 µM) | 4 (≈ 4.17 µM) | 2 (≈ 2.08 µM) | 128 (≈ 133 µM) | 64 (≈ 66.7 µM) | 32 (≈ 33.3 µM) | > 128
CO[C@]1(C)C[C@@H](C)[C@H](O)[C@H](C)CN(C)C[C@H](COCc2cn(-c3ccc(OC(F)(F)F)cc3)nn2)OC(=O)[C@H](C)[C@@H](O[C@H]2C[C@@](C)(OC)[C@@H](O)[C@H](C)O2)[C@H](C)[C@H]1O[C@@H]1O[C@H](C)C[C@H](N(C)C)[C@H]1O | 32 (≈ 32.8 µM) | 128 (≈ 131 µM) | 2 (≈ 2.05 µM) | 32 (≈ 32.8 µM) | 2 (≈ 2.05 µM) | 1 (≈ 1.02 µM) | 64 (≈ 65.6 µM) | 128 (≈ 131 µM) | 128 (≈ 131 µM) | 16 (≈ 16.4 µM)
COc1ccc(-c2cn(C[C@@H]3CN(C)C[C@@H](C)[C@@H](O)[C@H](C)C[C@@](C)(OC)[C@H](O[C@@H]4O[C@H](C)C[C@H](N(C)C)[C@H]4O)[C@@H](C)[C@H](O[C@H]4C[C@@](C)(OC)[C@@H](O)[C@H](C)O4)[C@@H](C)C(=O)O3)nn2)cc1 | 64 (≈ 71.7 µM) | 256 (≈ 287 µM) | 32 (≈ 35.9 µM) | 128 (≈ 143 µM) | 4 (≈ 4.48 µM) | 64 (≈ 71.7 µM) | > 128 | 256 (≈ 287 µM) | 256 (≈ 287 µM) | > 128
CO[C@]1(C)C[C@@H](C)[C@H](O)[C@H](C)CN(C)[C@@H](Cn2cc(-c3ccccn3)nn2)COC(=O)[C@H](C)[C@@H](O[C@H]2C[C@@](C)(OC)[C@@H](O)[C@H](C)O2)[C@H](C)[C@H]1O[C@@H]1O[C@H](C)C[C@H](N(C)C)[C@H]1O | 256 (≈ 297 µM) | > 256 | 64 (≈ 74.2 µM) | 256 (≈ 297 µM) | 16 (≈ 18.5 µM) | 32 (≈ 37.1 µM) | > 128 | > 256 | > 256 | > 128
COc1ccc(-n2cc(COC[C@H]3CN(C)C[C@@H](C)[C@@H](O)[C@H](C)C[C@@](C)(OC)[C@H](O[C@@H]4O[C@H](C)C[C@H](N(C)C)[C@H]4O)[C@@H](C)[C@H](O[C@H]4C[C@@](C)(OC)[C@@H](O)[C@H](C)O4)[C@@H](C)C(=O)O3)nn2)cc1 | 128 (≈ 139 µM) | > 256 | 1 (≈ 1.08 µM) | 64 (≈ 69.4 µM) | 0.25 (≈ 0.271 µM) | 0.5 (≈ 0.542 µM) | 64 (≈ 69.4 µM) | > 256 | > 256 | 16 (≈ 17.4 µM)
CO[C@]1(C)C[C@@H](C)[C@H](O)[C@H](C)CN(C)[C@@H](Cn2cc(-c3ccc(Cl)cc3)nn2)COC(=O)[C@H](C)[C@@H](O[C@H]2C[C@@](C)(OC)[C@@H](O)[C@H](C)O2)[C@H](C)[C@H]1O[C@@H]1O[C@H](C)C[C@H](N(C)C)[C@H]1O | 64 (≈ 71.4 µM) | 256 (≈ 286 µM) | 32 (≈ 35.7 µM) | 128 (≈ 143 µM) | 16 (≈ 17.8 µM) | 16 (≈ 17.8 µM) | > 128 | 128 (≈ 143 µM) | 64 (≈ 71.4 µM) | > 128
CO[C@]1(C)C[C@@H](C)[C@H](O)[C@H](C)CN(C)[C@@H](Cn2cc(-c3ccccc3)nn2)COC(=O)[C@H](C)[C@@H](O[C@H]2C[C@@](C)(OC)[C@@H](O)[C@H](C)O2)[C@H](C)[C@H]1O[C@@H]1O[C@H](C)C[C@H](N(C)C)[C@H]1O | 128 (≈ 148 µM) | 256 (≈ 297 µM) | 32 (≈ 37.1 µM) | 128 (≈ 148 µM) | 2 (≈ 2.32 µM) | 16 (≈ 18.6 µM) | > 128 | 256 (≈ 297 µM) | 256 (≈ 297 µM) | > 128
COc1cccc(-n2cc(COC[C@@H]3CN(C)C[C@@H](C)[C@@H](O)[C@H](C)C[C@@](C)(OC)[C@H](O[C@@H]4O[C@H](C)C[C@H](N(C)C)[C@H]4O)[C@@H](C)[C@H](O[C@H]4C[C@@](C)(OC)[C@@H](O)[C@H](C)O4)[C@@H](C)C(=O)O3)nn2)c1 | 64 (≈ 69.4 µM) | 128 (≈ 139 µM) | 2 (≈ 2.17 µM) | 64 (≈ 69.4 µM) | 2 (≈ 2.17 µM) | 2 (≈ 2.17 µM) | 128 (≈ 139 µM) | 256 (≈ 278 µM) | 256 (≈ 278 µM) | 128 (≈ 139 µM)
CC[C@H]1OC(=O)[C@H](C)[C@@H](O[C@H]2C[C@@](C)(OC)[C@@H](O)[C@H](C)O2)[C@H](C)[C@@H](O[C@@H]2O[C@H](C)C[C@H](N(C)C)[C@H]2O)[C@](C)(O)C[C@@H](C)CN(C)[C@H](C)[C@@H](O)[C@]1(C)O [AZITHROMYCIN] | 256 (≈ 342 µM) | > 256 | ≤ 0.25 | 256 (≈ 342 µM) | ≤ 0.03 | ≤ 0.25 | 64 (≈ 85.4 µM) | > 256 | > 256 | 16 (≈ 21.4 µM)
COc1ccc(-c2cn(C[C@H]3CN(C)C[C@@H](C)[C@@H](O)[C@H](C)C[C@@](C)(OC)[C@H](O[C@@H]4O[C@H](C)C[C@H](N(C)C)[C@H]4O)[C@@H](C)[C@H](O[C@H]4C[C@@](C)(OC)[C@@H](O)[C@H](C)O4)[C@@H](C)C(=O)O3)nn2)cc1 | 128 (≈ 143 µM) | > 256 | 1 (≈ 1.12 µM) | 256 (≈ 287 µM) | 0.12 (≈ 0.135 µM) | 1 (≈ 1.12 µM) | 32 (≈ 35.9 µM) | > 256 | > 256 | 64 (≈ 71.7 µM)
